Data: ChEMBL document CHEMBL4765286, “Identification and development of non-cytotoxic cell death modulators: Impact of sartans and derivatives on PPARγ activation and on growth of imatinib-resistant chronic myelogenous leukemia cells” (Eur J Med Chem, 2020)
The source made the active and inactive calls. No cut-off for these calls is given here.

Experiments:
[1] = system: COS-7; test: Cytotoxicity against African green monkey COS7 cells assessed as effect on metabolic activity at 20 uM measured after 72 hrs by MTT assay; type: ADME, cell-based; settings: chlorocebus aethiops, cos-7, 72 h
Summary of the method: (§1)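 COS-7 cells seeded at 2×10^3 per well in triplicate, grown 24 h, then exposed to test agent or DMSO vehicle (final DMSO ≤0.1%) for 72 h. Metabolic activity read with a modified MTT (EZ4U) kit. Background from FCS-containing medium plus substrate subtracted. Expressed relative to vehicle control set to 100%. Mean +SD of ≥3 independent experiments.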

[2] = system: COS-7; test: Cytotoxicity against African green monkey COS7 cells assessed as effect on metabolic activity at 10 uM measured after 72 hrs by MTT assay; type: ADME, cell-based; settings: chlorocebus aethiops, cos-7, 72 h; summary of the method: as §1
[3] = Cytotoxicity against human HS5 cells assessed as cell death at 10 uM measured after 72 hrs by Propidium iodide stain based FACS analysis; settings: hs5, 72 h
Summary of the method: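 HS-5 cells seeded at 0.5×10^5 per well and treated with compound or DMSO vehicle (final DMSO ≤0.1%) for 72 h. Harvested cells stained with PI/Triton-X100 for 2 h at 4 °C. Dead cells were counted by flow cytometry as nuclei in the sub-G1 window. Mean +SEM of ≥3 independent experiments.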

[4] = target: T1, Signal transducer and activator of transcription 5A (Homo sapiens) (UniProt P42229); test: Inhibition of STAT5 in imatinib-resistant human K562 cells assessed as effect on STAT5 expression in presence of imatinib at 10 uM measured after 6 hrs by Western blot assay; type: cell-based
T1 sequence (whole entry): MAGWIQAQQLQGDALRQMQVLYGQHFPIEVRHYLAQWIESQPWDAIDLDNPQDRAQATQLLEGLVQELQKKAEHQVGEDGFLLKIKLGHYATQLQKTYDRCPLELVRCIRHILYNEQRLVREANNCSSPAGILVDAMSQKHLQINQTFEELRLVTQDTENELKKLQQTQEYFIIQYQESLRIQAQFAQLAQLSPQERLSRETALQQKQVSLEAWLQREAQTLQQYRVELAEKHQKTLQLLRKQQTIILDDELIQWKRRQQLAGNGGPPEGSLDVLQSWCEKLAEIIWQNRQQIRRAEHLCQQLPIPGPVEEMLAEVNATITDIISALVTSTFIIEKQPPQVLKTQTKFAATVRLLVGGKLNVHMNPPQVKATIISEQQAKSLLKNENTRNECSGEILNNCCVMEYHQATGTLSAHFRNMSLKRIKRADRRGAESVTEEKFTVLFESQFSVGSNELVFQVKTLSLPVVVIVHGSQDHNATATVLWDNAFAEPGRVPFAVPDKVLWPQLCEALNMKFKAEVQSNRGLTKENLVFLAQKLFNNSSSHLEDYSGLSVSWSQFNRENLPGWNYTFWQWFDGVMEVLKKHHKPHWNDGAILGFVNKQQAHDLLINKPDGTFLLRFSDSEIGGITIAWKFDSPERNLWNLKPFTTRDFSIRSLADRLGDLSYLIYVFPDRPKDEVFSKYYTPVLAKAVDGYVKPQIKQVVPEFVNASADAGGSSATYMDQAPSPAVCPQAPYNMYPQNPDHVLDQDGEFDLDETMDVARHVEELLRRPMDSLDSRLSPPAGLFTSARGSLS

[5] = target: T1, Signal transducer and activator of transcription 5A (Homo sapiens); test: Inhibition of STAT5 phosphorylation in imatinib-resistant human K562 cells in presence of imatinib at 10 uM measured after 6 hrs by Western blot assay; type: cell-based
Summary of the method: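 K562-resistant cells (a doxorubicin-resistant K562 subclone, KD225) kept in RPMI 1640 with 10% FCS. Cells received 1 µM imatinib alone or with 10 µM compound for 6 h. Immunoblots were probed for STAT5 and for pSTAT5 (Tyr694/699), with GAPDH as loading control, and developed by ECL. Densitometry was normalised to the imatinib-only control set to 100%.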

[6] = Modulation of cell death in imatinib-resistant human K562 cells assessed by increase in imatinib-mediated cell death in presence of presence of imatinib measured after 72 hrs by Propidium iodide stain based FACS assay (reference value: 17%); type: functional
[7] = target: T2, Peroxisome proliferator-activated receptor gamma (Homo sapiens, UniProt P37231); test: Agonist activity at human PPARgammaDEF receptor expressed in african green monkey COS7 cells transfected with pGal5-TK-pGL3/pRenilla-CMV assessed as intrinsic activity measured after 39 hrs by dual luciferase reporter assay; type: cell-based
T2 sequence (P37231 whole entry): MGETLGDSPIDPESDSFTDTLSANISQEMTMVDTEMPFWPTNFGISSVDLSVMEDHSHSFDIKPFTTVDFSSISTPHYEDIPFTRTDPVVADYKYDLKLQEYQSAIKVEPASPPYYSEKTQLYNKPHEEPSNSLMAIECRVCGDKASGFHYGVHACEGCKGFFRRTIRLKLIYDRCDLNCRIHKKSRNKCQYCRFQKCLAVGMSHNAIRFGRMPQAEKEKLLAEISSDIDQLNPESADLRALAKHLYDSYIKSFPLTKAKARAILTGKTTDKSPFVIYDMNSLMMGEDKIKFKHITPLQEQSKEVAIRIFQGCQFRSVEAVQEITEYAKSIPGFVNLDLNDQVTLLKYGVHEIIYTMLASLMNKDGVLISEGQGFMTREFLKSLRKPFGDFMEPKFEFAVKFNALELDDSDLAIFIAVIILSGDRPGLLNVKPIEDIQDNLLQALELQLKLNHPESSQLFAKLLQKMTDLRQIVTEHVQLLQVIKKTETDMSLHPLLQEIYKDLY

[8] = Modulation of cell death in imatinib-resistant human K562 cells assessed by increase in imatinib-mediated cell death in presence of presence of imatinib at 2.5 uM measured after 72 hrs by Propidium iodide stain based FACS assay (reference value: 17%); type: functional

SMILES	Activity [1]	Activity [2]	Activity [3]	inhibition [4]	inhibition [5]	Activity [6]	EC50 [7]	Activity [8]
CCCc1nc2c(C)cc(-c3nc4ccccc4n3C)cc2n1Cc1ccc(-c2ccccc2C(=O)O)cc1 [TELMISARTAN]	Non-Toxic	Non-Toxic	Non-Toxic	inactive	Active	63%		
CCCc1nc2c(C(=O)O)cccc2n1Cc1ccc(-c2ccccc2C(=O)O)cc1	Non-Toxic	Non-Toxic	Non-Toxic	inactive	inactive	12%		
CCCc1nc2c(C)cc(-c3nc4ccccc4n3C)cc2n1Cc1ccc(-c2ccccc2C(N)=O)cc1	Non-Toxic	Non-Toxic	Non-Toxic	inactive	Active	89%	9.1 µM	50%
CCCCC1=NC2(CCCC2)C(=O)N1Cc1ccc(-c2ccccc2-c2nnn[nH]2)cc1 [IRBESARTAN]	Non-Toxic	Non-Toxic	Non-Toxic			31%		
CCc1ccc(CCOc2ccc(CC3SC(=O)NC3=O)cc2)nc1 (centres undefined) [PIOGLITAZONE]	Non-Toxic	Non-Toxic	Non-Toxic					
CCCc1nc(C(C)(C)O)c(C(=O)O)n1Cc1ccc(-c2ccccc2-c2nnn[nH]2)cc1 [OLMESARTAN]	Non-Toxic	Non-Toxic	Non-Toxic					
CCCc1nc2cccc(C(=O)O)c2n1Cc1ccc(-c2ccccc2C(=O)O)cc1	Non-Toxic	Non-Toxic	Non-Toxic	inactive	inactive	12%		
CCCc1nc2c(C(=O)OC)cccc2n1Cc1ccc(-c2ccccc2C(=O)OC)cc1	20%	Non-Toxic	Non-Toxic	inactive	Active	83%		50%
CCOc1nc2cccc(C(=O)O)c2n1Cc1ccc(-c2ccccc2-c2nnn[nH]2)cc1 [CANDESARTAN]	Non-Toxic	Non-Toxic	Non-Toxic			42%		
CCCc1nc2cccc(C(=O)OC)c2n1Cc1ccc(-c2ccccc2C(=O)OC)cc1	Non-Toxic	Non-Toxic	Non-Toxic	inactive	Active	83%		50%
CCCc1nc2c(C(=O)O)cccc2n1Cc1ccc(-c2ccccc2C(=O)OC)cc1	Non-Toxic	Non-Toxic	Non-Toxic	inactive	Active	56%		
CCOc1nc2cccc(C(=O)OC(C)OC(=O)OC3CCCCC3)c2n1Cc1ccc(-c2ccccc2-c2nnn[nH]2)cc1 (centres undefined) [CANDESARTAN CILEXETIL]	Non-Toxic	Non-Toxic	Non-Toxic					
CCCCc1nc(Cl)c(CO)n1Cc1ccc(-c2ccccc2-c2nn[nH]n2)cc1 [LOSARTAN]	Non-Toxic	Non-Toxic	Non-Toxic					
CCCc1nc(C(C)(C)O)c(C(=O)OCc2oc(=O)oc2C)n1Cc1ccc(-c2ccccc2-c2nnn[nH]2)cc1 [OLMESARTAN MEDOXOMIL]	Non-Toxic	Non-Toxic	Non-Toxic					
